Bioassay records (PubChem BioAssay)
Only some compounds are listed: those with a hit (about 5.1% of all), similar ones and a draw of the others.
M1 antagonist: blocks the rat M1 muscarinic receptor response to acetylcholine; CHO-M1 cells, Fluo-4 calcium, ACh EC80 antagonist mode; hits give low values; actives 3.4% (n = 64,000); B-score at 10 µM; P08482;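 active means calcium fluorescence response, raw or row-and-column corrected B-score, differing from the plate sample mean either way at a set confidence level, mostly lower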
Target sequence (P08482 whole entry, looked up): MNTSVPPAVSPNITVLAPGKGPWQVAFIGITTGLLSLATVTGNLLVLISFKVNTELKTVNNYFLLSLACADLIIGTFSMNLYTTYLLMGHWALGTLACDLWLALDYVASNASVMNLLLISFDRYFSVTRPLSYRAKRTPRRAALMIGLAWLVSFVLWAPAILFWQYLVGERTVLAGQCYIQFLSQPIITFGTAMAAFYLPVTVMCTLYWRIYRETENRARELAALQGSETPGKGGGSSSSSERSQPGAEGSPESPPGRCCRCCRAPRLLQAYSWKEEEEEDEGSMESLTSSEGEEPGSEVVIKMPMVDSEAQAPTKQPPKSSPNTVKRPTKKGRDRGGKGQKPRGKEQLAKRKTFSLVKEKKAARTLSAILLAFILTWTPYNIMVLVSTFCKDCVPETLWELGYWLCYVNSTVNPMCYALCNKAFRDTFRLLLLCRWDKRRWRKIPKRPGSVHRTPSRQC
M1 ag: activates the M1 muscarinic receptor | CHO-M1 cells, Fluo-4 calcium fluorescence, agonist mode; hits give high values | B-score at 10 µM | actives 3% (n = 64,000) | AID 626;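 active means fluorescence rise, raw or as B-score row- and column-corrected plate score, outside the 99.7% band of its plate's samples, either direction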
BAP1 block: inhibitors of human BAP1 deubiquitinase; Q92560; recombinant BAP1, Ub-AMC hydrolysis fluorescence kinetic; hits give low values; calls only at 20 µM; actives 0.48% (n = 72,000); AID 436;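 active means activity remaining at or below 50% of control, provided the compound also passes the data quality filters; inactive means the rest, including low values that fail the filters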
tolC growth inh: growth inhibitors of E. coli BW25113 tolC mutant; OD615; growth inhibition, % at 10 µM (by protocol); actives 2.2% (n = 65,000); AID 573;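 active means growth inhibition at or above a cutoff equal to the mean over every tested compound plus 3 SD, cut at about 60% in these data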;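 further: growth measured after 20 h incubation at 37 °C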
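Doses: one dose of 10 µM final / Material: E. coli BW25113 ΔtolC::kan, tolC deletion mutant strain / Buffer or medium: LB with kanamycin 50 µg/mL / Evaluation: percent growth inhibition / Detection: optical density read at 615 nm / Incubation: 37 °C, 20 h exposure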
E coli WT exp: growth inhibitors of E. coli BW25113 wild type. OD600 absorbance. growth inhibition, % at 100 µM. actives 0.15% (n = 98,000);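 active means growth inhibition above about 50% at one test dose, limit read from the data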;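 further: growth measured after 20 h incubation at 37 °C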
Hsp90 inh: displaces geldanamycin probe from tumor Hsp90 | AID 429 | NCI-N417 lysate Hsp90, Cy3B-geldanamycin FP displacement | actives 0.35% (n = 64,000) | inhibition, % at 30 µM | P07900;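 active means inhibition above 50%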
Numbers stand for hits; . = inactive; / = no result shown; + = active, no number.

SMILES	M1 antagonist	M1 ag	BAP1 block	tolC growth inh	E coli WT exp	Hsp90 inh
COc1ccc(C2C=C(Nc3ccc(Cl)cc3)C(=O)N2c2ccc(Cl)cc2)cc1OC (stereo not given)	/	/	.	/	/	/
Oc1ccc(Br)cc1-c1nc2cnccn2c1NC1CCCC1	.	.	/	97	.	/
COc1ccc(-c2cc(C(=O)N3CCOCC3)no2)cc1OC	.	.	.	.	.	.
O=C(CCN1CCCCC1)Nc1ccc(Br)cc1	.	.	.	.	.	.
Oc1cccc2ccc(Nc3ccccn3)nc12	.	.	.	.	100	.
COC(=O)c1[nH]c2ccccc2c1NC(=O)CN1CCN(c2cccc(OC)c2)C(C)C1 (stereo not given)	.	.	.	77	.	.
CCCN(CCC)S(=O)(=O)c1ccc(C(=O)Nc2nc3c(cc4c5c(cccc53)CC4)s2)cc1	/	/	.	/	/	/
CC(=O)c1ccc(NC(=O)Nc2cccc(Cl)c2)cc1	/	/	/	/	52	/
CCC(C)n1c(=O)c(C(=O)Nc2ccccc2S(N)(=O)=O)c(O)c2ccccc21 (stereo not given)	.	.	.	83	.	.
C=CCN(CC=C)c1nc2ccccc2nc1C(C#N)C(=O)OCCOC (stereo not given)	.	.	.	.	.	.
COCCCn1c(=N)c(C(=O)NCc2ccc3c(c2)OCO3)cc2c(=O)n3ccccc3nc21	.	.	.	.	.	.
CCCNc1nc2c(c(=O)[nH]c(=O)n2C)n1CCC(C)C	.	.	.	.	.	.
N=c1c2c(-c3ccccc3)c(-c3ccccc3)oc2ncn1CCN1CCOCC1	/	/	.	.	.	.
Cc1ccc2c(c1)C(N1CCCC1=O)CC(c1ccco1)N2 (stereo not given)	.	2.6	.	.	.	.
CC(=O)Nc1cccc(NC(=O)CSc2ncc(-c3ccc(Cl)cc3)n2Cc2ccco2)c1	.	.	.	94	.	.
CCOC(=O)C1=C(C)NC(=S)N(C(C)=O)C1c1ccccc1F (stereo not given)	/	/	.	/	/	/
O=C(Nc1ccccc1)N(CCc1nc2ccccc2[nH]1)C1CCCC1	.	2.3	.	.	.	.
O=C1OCC(CO)(CO)N=C1NNc1ccc(Cl)c(Cl)c1	/	/	/	/	88	/
CC(C)c1nc(N2CCOCC2)c(C#N)c2c1CCCC2	.	.	.	65	.	.
Cc1cc(C)nc(N2CC(=O)N(C)C2=N)n1	/	/	.	/	/	/
CCCCOC(=O)c1cccc(NC(=O)c2ccccc2OC)c1	/	/	.	/	/	/
Cn1c(C(=O)N2CCc3ccccc3C2)cc2oc3ccccc3c21	.	.	.	69	.	.
COc1ccc(-c2onc(C)c2-c2ccccc2)c(O)c1	.	.	.	.	.	.
COCCNC(=O)c1nn2c(C(F)(F)F)c3c(nc2c1Cl)-c1ccccc1CC3	/	/	.	/	/	/
C=C(C)COc1ccc(-c2[nH]ncc2Oc2ccccc2OC)c(O)c1	.	.	.	100	.	.
SMILES	M1 antagonist	M1 ag	BAP1 block	tolC growth inh	E coli WT exp	Hsp90 inh
COc1ccccc1-n1c(C=Cc2c(C)[nH]c3ccccc23)nc2ccccc2c1=O	/	/	.	/	/	/
CCCCCn1c(SCC#N)nc2cc(C(=O)NCC3CCCO3)ccc2c1=O (stereo not given)	.	2.5	.	.	.	.
COc1ccc(C(=O)N2CCCC2)cc1S(=O)(=O)N1CCOCC1	.	.	.	.	.	.
O=C1/C(=C/c2ccncc2)SC(=S)N1C1CCS(=O)(=O)C1 (stereo not given)	/	/	/	/	54	/
CC(C)CC(N)C(=O)OCc1ccccc1 (stereo not given)	/	/	.	/	/	/
CC1=C(C(=O)OCCCCl)C(c2ccccc2)NC(=O)N1 (stereo not given)	/	/	.	/	/	/
Cc1ccc(Cn2ccc(NC(=O)c3cc(CC(C)C)on3)n2)cc1	.	.	.	72	.	.
CCC(NC(=O)Nc1cc(OC)c(OC)c(OC)c1)(C(F)(F)F)C(F)(F)F	2.41	.	.	.	.	.
O=C(O)CCCC(=O)N1CCc2cc(S(=O)(=O)N3CCc4ccccc43)ccc21	.	.	.	75	.	.
CCOc1ccc(-c2n[nH]c(C)c2Oc2ccc(OC)cc2)c(O)c1	.	.	.	95	.	.
Cc1ccc(OCC(=O)Nc2ccc(C)cc2Br)cc1	/	/	.	/	/	/
COc1ccc(-c2cnc(SCC(=O)Nc3ccc4c(c3)OCO4)n2Cc2ccco2)cc1	.	.	.	66	.	.
Cc1ccc2c(c1)nnn2C1CCN(S(=O)(=O)c2ccc(C(=O)N(C)C)cc2)CC1	/	/	.	.	.	.
CC(C)(C)c1csc(NC(=O)c2ccc(Cl)s2)n1	.	.	/	100	.	.
O=C(Nc1nonc1-c1nc2ccccc2n1Cc1ccccc1)c1ccc(F)cc1	/	/	.	/	/	/
OC(CNc1ccccc1)Cn1c2ccc(Cl)cc2c2cc(Cl)ccc21 (stereo not given)	/	/	.	/	/	/
CCOC(=O)CNc1c(-c2ccc(O)cc2)nc2ccc(Cl)cn12	.	7.8	.	.	.	.
O=C(Nc1ccc(Br)cc1)c1sc2ccccc2c1Cl	/	/	.	/	/	/
CCOc1ccc(NS(=O)(=O)c2ccc(SC)cc2)cc1	.	.	.	73	.	.
Cc1ccc(C)c(C(=O)CSc2n[nH]c(-c3ccncc3)n2)c1	.	.	.	99	.	.
O=C1c2ccccc2-c2onc3c(N4CCCC4)cc(Nc4ccc(Cl)cc4)c1c23	/	/	.	/	/	/
CCCCOC(=O)Nc1cc(C(=O)OC)ccc1C(=O)OC	.	.	/	67	.	.
Cc1nn(-c2ccccc2)c2sc(C(=O)OCN3C(=O)c4ccccc4C3=O)cc12	.	.	+	.	/	.
Cc1onc(-c2ccccc2Cl)c1C(=O)N1CCc2ccccc2C1	/	/	/	/	.	/
CCOC(=O)c1c(NC(=O)c2ccc(C)c([N+](=O)[O-])c2)sc(C(=O)Nc2ccccc2F)c1C	/	/	.	/	/	/
SMILES	M1 antagonist	M1 ag	BAP1 block	tolC growth inh	E coli WT exp	Hsp90 inh
CN(C)S(=O)(=O)c1cccc(C(=O)N2CCc3ccccc32)c1	1.3	.	.	.	.	.
CCCN(CCC)c1nc2ccccc2nc1C(C#N)C(=O)OCCOC (stereo not given)	.	.	.	80	.	.
CCSc1nnc(NC(=O)NC(CC)(C(F)(F)F)C(F)(F)F)s1	-1.39	5	.	.	.	.
CCCCC(=O)c1c(O)c2ccccc2oc1=O	.	.	.	99	.	.
Cc1cc2c(s1)c1cnn(CC(=O)NCCc3ccccc3)c(=O)c1n2C	3.1	.	.	.	.	.
Cc1csc(SCC(=O)Nc2nc(-c3ccccc3)cs2)n1	.	.	.	91	.	.
Cc1ccc(NC(=O)c2nnn(-c3cc(C)cc(C)c3)c2N)cc1	.	.	.	67	.	.
CC(=O)c1c(O)cc(C)n(Nc2nc(C)cc(C)n2)c1=O	.	.	.	73	.	.
O=C(Nc1nc(-c2ccccc2)cs1)C1COc2ccccc2O1 (stereo not given)	/	/	/	/	.	/
CCOC(=O)c1cnn(-c2nc(C)nc3sc4c(c23)CCC4)c1N	.	.	.	.	/	.
